According to ChEMBL document CHEMBL4325897, “Discovery, synthesis of novel fusidic acid derivatives possessed amino-terminal groups at the 3-hydroxyl position with anticancer activity” (Eur J Med Chem, 2019):
The source made the active and inactive calls. No cut-off for these calls is given here.

How the values were obtained:
[1] = system: HeLa; assay: Cytotoxicity against human HeLa cells assessed as cell viability at 5 uM after 72 hrs by MTT assay relative to control; format: functional; settings: read-out: Activity
Method in brief: (§1)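 Cells grown in DMEM with 10% heat-inactivated FCS and penicillin/streptomycin at 37 °C, 5% CO2, and used in log phase. Seeded in 96-well plates and exposed to compounds at 5 μM and 1.5 μM for 72 h. MTT added, formazan dissolved in DMSO, OD read at 570 nm, and survival rate calculated. Average of at least three independent experiments.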

[2] = system: HeLa; assay: Cytotoxicity against human HeLa cells assessed as cell viability at 1.5 uM after 72 hrs by MTT assay relative to control; format: functional; settings: read-out: Activity; method in brief: as §1
[3] = Cytotoxicity against human KBV cells assessed as cell viability at 5 uM after 72 hrs by MTT assay relative to control; format: functional; settings: read-out: Activity; method in brief: as §1
[4] = Cytotoxicity against human KBV cells assessed as cell viability at 1.5 uM after 72 hrs by MTT assay relative to control; format: functional; settings: read-out: Activity; method in brief: as §1
[5] = system: U-87 MG; assay: Cytotoxicity against human U87 cells assessed as cell viability at 5 uM after 72 hrs by MTT assay relative to control; format: functional, U-87MG ATCC; settings: read-out: Activity; method in brief: as §1
[6] = system: U-87 MG; assay: Cytotoxicity against human U87 cells assessed as cell viability at 1.5 uM after 72 hrs by MTT assay relative to control; format: functional, U-87MG ATCC; settings: read-out: Activity; method in brief: as §1
[7] = system: MKN-45; assay: Cytotoxicity against human MKN45 cells assessed as cell viability at 5 uM after 72 hrs by MTT assay relative to control; format: functional; settings: MKN-45, 72 h, read-out: Activity; method in brief: as §1
[8] = system: MKN-45; assay: Cytotoxicity against human MKN45 cells assessed as cell viability at 1.5 uM after 72 hrs by MTT assay relative to control; format: functional; settings: MKN-45, 72 h, read-out: Activity; method in brief: as §1
[9] = Cytotoxicity against HEK293 cells assessed as reduction in cell viability after 72 hrs by MTT assay; format: cell-based; settings: human
[10] = system: HeLa; assay: Cytotoxicity against human HeLa cells assessed as reduction in cell viability after 72 hrs by MTT assay; format: functional, cell-based
[11] = system: U-87 MG; assay: Cytotoxicity against human U87 cells assessed as reduction in cell viability after 72 hrs by MTT assay; format: functional, cell-based, U-87MG ATCC
[12] = Cytotoxicity against human JHH7 cells assessed as reduction in cell viability after 72 hrs by MTT assay; format: functional, cell-based; settings: JHH7, 72 h
[13] = Cytotoxicity against human KBV cells assessed as reduction in cell viability after 72 hrs by MTT assay; format: functional, cell-based
[14] = system: MKN-45; assay: Cytotoxicity against human MKN45 cells assessed as reduction in cell viability after 72 hrs by MTT assay; format: functional, cell-based; settings: MKN-45, 72 h
[15] = system: HeLa; assay: Induction of apoptosis in human HeLa cells assessed as increase in early apoptotic cells at 2 uM after 24 hrs by TUNEL staining based fluorescence microscopic analysis; format: functional, cell-based
Method in brief: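 HeLa cells seeded at 2×10^4 cells/well on cover slips and grown 24 h, then treated at 2 μM for 24 h. Fixed, permeabilized, and incubated with TUNEL reaction mixture (labeling enzyme plus labeled dUTP) at 37 °C for 1 h. DAPI counterstain, and TUNEL-positive cells viewed by fluorescence microscopy.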

[16] = system: HeLa; assay: Induction of apoptosis in human HeLa cells assessed as increase in ratio of sub-G0 to G1 phase at 5 uM after 48 to 72 hrs by propidium iodide staining based FACS analysis; format: functional, cell-based
[17] = system: HeLa; assay: Inhibition of protein synthesis in human HeLa cells assessed as decrease in puromycin-incorporated neo-synthesized proteins at 5 uM preincubated for 2 hrs followed by puromycin addition and measured after 10 mins by chemiluminescence assay; format: functional, cell-based
Method in brief: (§2)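 HeLa cells at 70-80% confluence treated with compound for 2 h (range 1-10 μM), then pulsed with 10 μg/mL puromycin for 10 min. After ice-cold PBS washes, lysates run on SDS-PAGE and immunoblotted with anti-puromycin antibody (1:100, overnight, 4 °C) and HRP anti-mouse IgG. Read by enhanced chemiluminescence.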

[18] = system: Staphylococcus aureus; assay: Antibacterial activity against Staphylococcus aureus; format: functional
[19] = system: HeLa; assay: Inhibition of protein synthesis in human HeLa cells assessed as decrease in puromycin-incorporated neo-synthesized proteins preincubated for 2 hrs followed by puromycin addition and measured after 10 mins by chemiluminescence assay; format: functional, cell-based; method in brief: as §2
[20] = system: HeLa; assay: Antitumor activity against human HeLa cells xenografted in BALB/c mouse assessed as tumor growth inhibition at 25 mg/kg, ig bid measured every 3 days relative to control; format: functional; settings: po, 72 h, read-out: TGI
[21] = system: HeLa; assay: Antitumor activity against human HeLa cells xenografted in BALB/c mouse assessed as tumor growth inhibition at 50 mg/kg, ig bid measured every 3 days relative to control; format: functional; settings: po, 72 h, read-out: TGI
[22] = Toxicity in BALB/c mouse xenografted with human HeLa cells assessed as body weight at 25 mg/kg, ig bid measured every 3 days (reference value: 21.2 +/- 1.5 g); format: organism-based; settings: in vivo, po, 72 h
[23] = Toxicity in BALB/c mouse xenografted with human HeLa cells assessed as body weight at 50 mg/kg, ig bid measured every 3 days (reference value: 21.2 +/- 1.5 g); format: organism-based; settings: in vivo, po, 72 h

| Structure (SMILES) | viability at 5 µM [1] [%] | viability at 1.5 µM [2] [%] | viability at 5 µM [3] [%] | viability at 1.5 µM [4] [%] | viability at 5 µM [5] [%] | viability at 1.5 µM [6] [%] | viability at 5 µM [7] [%] | viability at 1.5 µM [8] [%] | IC50 [10] [µM] | IC50 [11] [µM] | IC50 [12] [µM] | IC50 [13] [µM] | IC50 [14] [µM] | Activity [15] | Activity [16] | also measured |
| --- | --- | --- | --- | --- | --- | --- | --- | --- | --- | --- | --- | --- | --- | --- | --- | --- |
| CC(=O)O[C@H]1C[C@@]2(C)[C@@H](C[C@@H](O)[C@H]3[C@@]4(C)CC[C@@H](O)[C@@H](C)[C@@H]4CC[C@@]32C)/C1=C(\CCC=C(C)C)C(=O)O [FUSIDIC ACID] | 73 | 70 | 67 | 71 | 87 | 92 | 83 | 80 | > 100 | > 100 | > 100 | > 100 | > 100 | inactive | inactive | CC50 at 72 h [9]: > 32 µg/mL; inhibition [17]: inactive; MIC [18]: ≤ 0.25 µg/mL |
| CC(=O)O[C@H]1C[C@@]2(C)[C@@H](C[C@@H](O)[C@H]3[C@@]4(C)CC[C@@H](OC(=O)CCN)[C@@H](C)[C@@H]4CC[C@@]32C)/C1=C(\CCC=C(C)C)C(=O)OCc1ccccc1 | 13 | 32 | 12 | 14 | 9 | 10 | 5 | 23 | 3.57 | 2.4 | 3.18 | 1.26 | 1.28 | Active | Active | inhibition [19]: Dose-dependent effect; inhibition in vivo at 25 mg/kg [20]: 35.4%; inhibition in vivo at 50 mg/kg [21]: 45.5%; Activity [22]: 20.4 g; Activity [23]: 20.5 g |
